Several values for one entry are separate records, joined by “and”; a condition that tells them apart may be missing. Equal entries are not always repeated. Bridge positions count the residues as written; N and C are the ends. Square brackets hold non-standard residues; d marks the D form. Peptide text beside a SMILES is read from it. * marks the point of attachment. DOTA = O=C(O)CN1CCN(CC(=O)O)CCN(CC(=O)*)CCN(CC(=O)O)CC1; Nle = CCCC[C@H](N)C(=O)O
Tests used:
B16/F10 melanoma cells [1] = experiment: Cellular internalization in B16/F10 cells; type: cell-based, murine; conditions: after 2 h incubation, 25°C
Summary of the method: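 B16/F10 cells were washed with binding medium and incubated at 25°C for 20, 40, 60, 90 and 120 min (n=4) with about 200,000 cpm (0.019 pmol) of HPLC-purified 111In-labelled test peptide. Cells were rinsed with ice-cold PBS/BSA. Surface-bound activity was stripped with pH 4.5 acetate buffer (0.9% NaCl, 0.2% BSA). Cells were then lysed in 1 N NaOH for 5 min, and both fractions were gamma-counted.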

B16/F10 melanoma cells [2] = experiment: Cellular efflux in B16/F10 cells; type: cell-based, murine; conditions: 2 h after incubating cells in culture media
Summary of the method: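 B16/F10 cells were loaded with the HPLC-purified 111In-labelled test peptide for 2 h at 25°C, then rinsed twice with ice-cold pH 7.4 0.2% BSA/0.01 M PBS. Release of radioactivity into the culture medium was then followed. At 20, 40, 60, 90 and 120 min, cell-surface and intracellular activities were collected separately and gamma-counted.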

[3] = Biodistribution in B16/F10 pulmonary metastatic melanoma-bearing C57 mice; type: in vivo, mouse; conditions: C57, mouse, 0.037 MBq; for tissue uptake at 4 h / tissue uptake at 24 h / tissue uptake at 2 h: intravenous
Summary of the method: (§1)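 Lung metastases were induced in C57 mice by tail-vein injection of 0.2 million cultured B16/F10 cells and used 16 days later. Normal C57 mice served as comparators. Each mouse got 0.037 MBq of HPLC-purified 111In-labelled test peptide by tail vein. Groups of 5 were killed at 2, 4 and 24 h, and organs were weighed and gamma-counted. Blood was taken as 6.5% of body weight. Ratios compare metastatic-lung with normal-lung uptake.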

[4] = tested on: B16/F10 pulmonary metastatic melanoma-bearing C57 mice; experiment: as above; type: in vivo, mouse; conditions: 16 days post the cell injection
Summary of the method: as §1

[5] = Biodistribution in normal C57 mice; type: in vivo; conditions: C57, mouse, 0.037 MBq, total radioactivity; for dose excreted: urine, percent injected dose, normal mice, Mean±SD, n=5
Stability in mouse serum = type: in vitro ADME; conditions: 37°C, 24 h
[6] = tested on: B16/F10 pulmonary melanoma metastases; conditions: mouse, in vivo
[7] = tested on: flank B16/F1 murine melanoma; conditions: cited from earlier work
[8] = intestine, iv, total radioactivity
[9] = lung/blood, iv, total radioactivity
[10] = lung/kidney, iv, total radioactivity
[11] = lung/liver, iv, total radioactivity
[12] = lung/muscle, iv, total radioactivity

For CCCC[C@@H]1NC(=O)[C@@H](NC(=O)[C@H](CCC(=O)O)NC(=O)CNC(=O)CN2CCN(CC(=O)O)CCN(CC(=O)O)CCN(CC(=O)O)CC2)CCCCNC(=O)C[C@@H](C(N)=O)NC(=O)[C@H](C(C)C)NC(=O)[C@@H]2CCCN2C(=O)[C@H](CCCNC(=N)N)NC(=O)CNC(=O)[C@H](Cc2c[nH]c3ccccc23)NC(=O)[C@H](CCCNC(=N)N)NC(=O)[C@@H](Cc2ccccc2)NC(=O)[C@H](Cc2c[nH]cn2)NC(=O)[C@H](CCC(=O)O)NC1=O [^111In-DOTA-GlyGlu-CycMSH, ^111In-labeled 1,4,7,10-Tetraazacyclododecane-1,4,7,10-tetraacetic acid-Gly-Glu-c[Lys-Nle-Glu-His-DPhe-Arg-Trp-Gly-Arg-Pro-Val-Asp], metal not drawn] ({DOTA}-GEK[Nle]EH[dF]RWGRPVD-NH2; lactam 3-14; C-terminus assumed), the “activity internalized in the cells” value (B16/F10 melanoma cells [1]) was 79.7±10.1%, the “activity remained inside the cells (efflux)” value (B16/F10 melanoma cells [2]) was 90.6±5.3% and ~90% and the tissue uptake dose at 2 h [3, 8] was 7.7 ± 2.05 %ID. For the same compound, the tissue uptake dose at 4 h [3, 8] was 5.97 ± 0.48 %ID, the tissue uptake dose at 24 h [3, 8] was 0.11 ± 0.03 %ID and the tissue uptake at 4 h ([3]; kidneys, total radioactivity) was 14.5 ± 0.21 %ID/g. For the same compound, the tissue uptake at 24 h ([3]; kidneys, total radioactivity) was 15.1 ± 0.86 %ID/g, the tissue uptake at 4 h ([3]; liver, total radioactivity) was 0.45 ± 0.05 %ID/g and the tissue uptake at 4 h ([3]; lung) was 1.83 ± 0.12 %ID/g. For the same compound, the tissue uptake at 24 h ([3]; lung) was 0.29 ± 0.06 %ID/g, the tissue to tissue ratio at 2 h [3, 9] was 16.7 and the tissue to tissue ratio at 4 h [3, 9] was 61. It also gave a tissue to tissue ratio at 24 h [3, 9] of 9.67, a tissue to tissue ratio at 2 h [3, 10] of 0.12 and a tissue to tissue ratio at 4 h [3, 10] of 0.13. For the same compound, the tissue to tissue ratio at 2 h [3, 11] was 4.76, the tissue to tissue ratio at 4 h [3, 11] was 4.07 and the tissue to tissue ratio at 24 h [3, 11] was 2.23. For the same compound, the tissue to tissue ratio at 2 h [3, 12] was 50, the tissue to tissue ratio at 4 h [3, 12] was 61 and the tissue to tissue ratio at 24 h [3, 12] was 9.67. It also gave a tissue uptake at 2 h ([3]; skin, total radioactivity) of 0.26 ± 0.22 %ID/g, a tissue uptake at 4 h ([3]; skin, total radioactivity) of 0.36 ± 0.08 %ID/g and a tissue uptake at 2 h ([3]; spleen, total radioactivity) of 0.26 ± 0.07 %ID/g. For the same compound, the “uptake in metastatic melanoma-bearing lung relative to normal lung” value ([4]; 2 h post-injection) was 25.0 times, the “uptake in metastatic melanoma-bearing lung relative to normal lung” value ([4]; 4 h post-injection) was 36.6 times and the “uptake in metastatic melanoma-bearing lung relative to normal lung” value ([4]; 24 h post-injection) was 9.7 times. It also gave a tissue uptake dose at 2 h ([5]; intestine, iv) of 7.08 ± 1.54 %ID, a tissue uptake dose at 4 h ([5]; intestine, iv) of 4.65 ± 0.85 %ID and a tissue uptake dose at 24 h ([5]; intestine, iv) of 0.11 ± 0.08 %ID. For the same compound, the tissue uptake at 2 h ([5]; kidneys, intravenous) was 14.1 ± 2.23 %ID/g, the tissue uptake at 24 h ([5]; kidneys, intravenous) was 13.5 ± 1.48 %ID/g and the tissue uptake at 4 h ([5]; liver, intravenous) was 0.38 ± 0.01 %ID/g. For the same compound, the tissue to tissue ratio at 24 h ([5]; lung and muscle, iv) was 1.5, the tissue to tissue ratio at 2 h ([5]; lung/blood, iv) was 8 and the tissue to tissue ratio at 4 h ([5]; lung/blood, iv) was 2.5. It also gave a tissue to tissue ratio at 24 h ([5]; lung/blood, iv) of 1, a tissue to tissue ratio at 2 h ([5]; lung/kidney, iv) of 0.01 and a tissue to tissue ratio at 4 h ([5]; lung/kidney, iv) of 0.01. For the same compound, the tissue to tissue ratio at 4 h ([5]; lung/liver, iv) was 0.13, the tissue to tissue ratio at 24 h ([5]; lung/liver, iv) was 0.25 and the tissue to tissue ratio at 2 h ([5]; lung/muscle, iv) was 2.67. For the same compound, the tissue to tissue ratio at 4 h ([5]; lung/muscle, iv) was 1.67, the tissue uptake at 4 h ([5]; skin, intravenous) was 0.23 ± 0.08 %ID/g and the tissue uptake at 2 h ([5]; stomach, intravenous) was 0.14 ± 0.07 %ID/g. The dose excreted ([5]; iv, 2 h post-injection) was 84.7 ± 1.97%, the dose excreted ([5]; iv, 4 h post-injection) was 89 ± 0.92% and the dose excreted ([5]; iv, 24 h post-injection) was 96.06 ± 0.53%. For the same compound, the “stability in mouse serum” value (Stability in mouse serum) was “stable”, the “accumulation of activity in normal organs in whole-body SPECT/CT image” value [6] was “extremely low” and the tumor uptake ([7]; 2 h post-injection, flank B16/F1 murine melanoma-bearing mouse model) was 10.40±1.40 % ID/g. For the same compound, the “reduction of renal uptake by negatively-charged -Gly-Glu- linker” value ([7]; 4 h post-injection, without affecting the tumor uptake) was 44%.
